Test [1] has as its system Hepatitis B virus. Description: Antiviral activity against Hepatitis B virus infected in human HepG2(2.2.15) cells assessed as decrease in intracellular viral DNA level at 2.16 uM after 72 hrs by RT-PCR analysis. The class given is functional, organism-based. The procedure, abridged: (§1)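 HepG2.2.15 cells (HBV genome-transfected, MEM + 10% FBS) treated 72 h with drug alone or in two-drug combination. Entecavir 0.6 μg/ml (2.16 μM), adefovir 3 μg/ml (5.9 μM), lamivudine 3 μg/ml (13 μM), oxymatrine 30 μg/ml (113 μM). Intracellular HBV DNA by SYBR Green real-time PCR, relative to untreated. Experiment repeated twice; means and SD, Student's t test.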

Test [2] relates to Hepatitis B virus. Kind of test: Antiviral activity against Hepatitis B virus infected in human HepG2(2.2.15) cells assessed as decrease in intracellular viral DNA level at 13 uM after 72 hrs by RT-PCR analysis. It counts as functional, organism-based. In a few lines: as §1
A short description of test [3]: Decrease in HscA70-mRNA expression in Hepatitis B virus infected in human HepG2(2.2.15) cells at 13 uM after 24-36 hrs by RT-PCR analysis. It counts as functional, cell-based.

SMILES strings stand for the structures. Active and inactive are the calls of the source. The calls are words filed in the database; no cut-off is given here.

Turning to `C=C1[C@H](CO)[C@@H](O)C[C@@H]1n1cnc2c(=O)[nH]c(N)nc21`, the outcome in the test on Hepatitis B virus [1] was Active.
On to `Nc1ccn([C@@H]2CS[C@H](CO)O2)c(=O)n1`, for which the outcome in the test on Hepatitis B virus [2] was Active. The result in test [3] was inactive.

The record behind these values is ChEMBL document CHEMBL1255434, “Heat stress cognate 70 host protein as a potential drug target against drug resistance in hepatitis B virus” (Antimicrob Agents Chemother, 2010).
